Data set [1] has as its system Rattus norvegicus. In words: Dose normalized AUC in rat at 1 mg/kg, po. It is filed as ADME, organism-based. The settings on record: in vivo. Set-up: dose 1 mg/kg, route oral. In short, it runs like this:
(§1)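 Rats dosed at 1 mg/kg iv (n = 2) or 1 mg/kg po (n = 3), formulated at 1 mg/mL in PEG 200:water (70:30). Blood concentrations measured by LC/MS/MS after protein precipitation with acetonitrile.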

Data set [2] concerns Rattus norvegicus. The data set can be described thus: Volume of distribution at steady state in rat at 1 mg/kg, iv and 1 mg/lg, po. It is filed as ADME, organism-based. Further details: dose 1 mg/kg, route oral. The settings on record: in vivo. The procedure, abridged:
as §1

The nature of data set [3]: Half life in rat at 1 mg/kg, iv and 1 mg/lg, po. In kind it is ADME, organism-based. Further details: dose 1 mg/kg, route oral. Conditions: in vivo. The procedure, abridged: as §1
The target of another data set is T1, Glucocorticoid receptor (Homo sapiens, UniProt P04150).
T1 sequence (P04150 whole entry): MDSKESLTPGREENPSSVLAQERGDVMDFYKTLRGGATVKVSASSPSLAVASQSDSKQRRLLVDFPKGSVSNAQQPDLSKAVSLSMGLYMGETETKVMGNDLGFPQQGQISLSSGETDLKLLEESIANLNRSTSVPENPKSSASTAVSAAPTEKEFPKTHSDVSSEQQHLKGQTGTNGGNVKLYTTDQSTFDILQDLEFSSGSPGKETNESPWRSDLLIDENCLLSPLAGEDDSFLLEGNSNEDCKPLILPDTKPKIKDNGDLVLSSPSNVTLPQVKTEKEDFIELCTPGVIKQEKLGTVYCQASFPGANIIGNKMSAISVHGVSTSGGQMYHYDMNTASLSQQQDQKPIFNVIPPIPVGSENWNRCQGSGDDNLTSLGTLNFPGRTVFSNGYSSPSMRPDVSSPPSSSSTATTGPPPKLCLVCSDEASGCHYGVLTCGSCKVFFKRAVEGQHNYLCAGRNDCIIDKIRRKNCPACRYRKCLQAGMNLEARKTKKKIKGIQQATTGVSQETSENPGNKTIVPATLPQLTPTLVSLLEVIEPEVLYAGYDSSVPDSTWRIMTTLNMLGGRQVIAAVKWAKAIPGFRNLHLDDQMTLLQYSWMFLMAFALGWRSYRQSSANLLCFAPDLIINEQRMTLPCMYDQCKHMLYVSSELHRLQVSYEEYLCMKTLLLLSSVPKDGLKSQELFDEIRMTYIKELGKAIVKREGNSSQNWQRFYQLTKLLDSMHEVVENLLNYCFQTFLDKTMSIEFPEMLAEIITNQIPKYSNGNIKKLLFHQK
In words: Agonist activity at glucocorticoid receptor (unknown origin) by NH Pro assay.

A short description of data set [4]: Cmax in rat at 1 mg/kg, iv and 1 mg/lg, po. In kind it is ADME, organism-based. Further details: dose 1 mg/kg, route oral. The settings on record: in vivo. In short, it runs like this:
as §1

Data set [5] has as its system Rattus norvegicus. The data set can be described thus: Dose normalized AUC in rat at 1 mg/kg, iv. In kind it is ADME, organism-based. Further details: dose 1 mg/kg, route intravenous. Conditions: in vivo. The procedure, abridged: as §1
The target of the next data set is T2, Androgen receptor (Homo sapiens, UniProt P10275).
T2 sequence (P10275 whole entry): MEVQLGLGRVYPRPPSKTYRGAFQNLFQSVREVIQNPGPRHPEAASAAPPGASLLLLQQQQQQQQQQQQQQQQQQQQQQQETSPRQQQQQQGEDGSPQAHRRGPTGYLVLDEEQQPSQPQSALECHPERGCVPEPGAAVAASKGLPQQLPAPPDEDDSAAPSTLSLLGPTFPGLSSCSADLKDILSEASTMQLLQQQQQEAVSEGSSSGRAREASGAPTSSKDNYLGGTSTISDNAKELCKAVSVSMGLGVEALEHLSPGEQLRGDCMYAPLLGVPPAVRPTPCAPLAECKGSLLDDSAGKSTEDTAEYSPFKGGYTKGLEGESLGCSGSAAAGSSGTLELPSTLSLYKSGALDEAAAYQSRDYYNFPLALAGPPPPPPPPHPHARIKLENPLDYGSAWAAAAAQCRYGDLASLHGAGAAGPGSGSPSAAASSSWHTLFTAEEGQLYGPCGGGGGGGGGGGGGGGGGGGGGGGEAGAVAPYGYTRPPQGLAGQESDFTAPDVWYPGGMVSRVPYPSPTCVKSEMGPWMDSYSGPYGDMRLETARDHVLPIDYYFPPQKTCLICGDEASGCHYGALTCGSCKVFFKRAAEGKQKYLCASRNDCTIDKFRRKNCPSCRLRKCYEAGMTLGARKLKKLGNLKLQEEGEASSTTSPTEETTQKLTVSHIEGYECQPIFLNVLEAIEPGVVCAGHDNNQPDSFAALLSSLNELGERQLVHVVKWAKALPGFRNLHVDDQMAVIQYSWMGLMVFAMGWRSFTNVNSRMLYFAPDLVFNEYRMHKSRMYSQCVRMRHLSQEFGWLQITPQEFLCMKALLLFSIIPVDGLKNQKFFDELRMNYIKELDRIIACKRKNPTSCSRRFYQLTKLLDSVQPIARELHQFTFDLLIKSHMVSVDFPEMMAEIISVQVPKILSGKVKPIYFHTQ
In words: Agonist activity at androgen receptor (unknown origin) by NH Pro assay.

Data set [6] concerns the target T3, Estrogen receptor (Homo sapiens, UniProt P03372).
T3 sequence (P03372 whole entry): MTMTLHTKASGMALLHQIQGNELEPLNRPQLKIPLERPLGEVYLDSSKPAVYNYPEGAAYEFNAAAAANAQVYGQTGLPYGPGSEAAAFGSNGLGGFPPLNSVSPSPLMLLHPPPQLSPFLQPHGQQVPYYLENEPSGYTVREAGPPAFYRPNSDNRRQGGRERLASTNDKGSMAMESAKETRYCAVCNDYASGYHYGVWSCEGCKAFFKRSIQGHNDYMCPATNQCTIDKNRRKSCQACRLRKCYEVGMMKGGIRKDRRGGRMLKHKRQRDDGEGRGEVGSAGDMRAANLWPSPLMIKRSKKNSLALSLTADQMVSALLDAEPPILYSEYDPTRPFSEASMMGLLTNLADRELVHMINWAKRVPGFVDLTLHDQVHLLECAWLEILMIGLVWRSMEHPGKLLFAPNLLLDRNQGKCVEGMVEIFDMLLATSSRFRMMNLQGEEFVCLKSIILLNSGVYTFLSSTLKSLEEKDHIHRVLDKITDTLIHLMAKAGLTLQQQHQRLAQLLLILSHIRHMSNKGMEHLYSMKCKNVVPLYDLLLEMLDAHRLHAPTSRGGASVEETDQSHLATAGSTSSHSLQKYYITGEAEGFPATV
In words: Antagonist activity at estrogen receptor alpha (unknown origin) by NH Pro assay.

In data set [7] the target is T3, Estrogen receptor. In words: Agonist activity at estrogen receptor alpha (unknown origin) by NH Pro assay.
The next data set deals with Estrogen receptor beta (Homo sapiens, UniProt Q92731). In words: Antagonist activity at estrogen receptor beta (unknown origin) by NH Pro assay.

We go through 2 compounds from ChEMBL document CHEMBL2407028, “Discovery of novel oxazolidinedione derivatives as potent and selective mineralocorticoid receptor antagonists” (Bioorg Med Chem Lett, 2013).

Some results are limits rather than exact numbers.

Chain of Estrogen receptor beta (Q92731 whole entry): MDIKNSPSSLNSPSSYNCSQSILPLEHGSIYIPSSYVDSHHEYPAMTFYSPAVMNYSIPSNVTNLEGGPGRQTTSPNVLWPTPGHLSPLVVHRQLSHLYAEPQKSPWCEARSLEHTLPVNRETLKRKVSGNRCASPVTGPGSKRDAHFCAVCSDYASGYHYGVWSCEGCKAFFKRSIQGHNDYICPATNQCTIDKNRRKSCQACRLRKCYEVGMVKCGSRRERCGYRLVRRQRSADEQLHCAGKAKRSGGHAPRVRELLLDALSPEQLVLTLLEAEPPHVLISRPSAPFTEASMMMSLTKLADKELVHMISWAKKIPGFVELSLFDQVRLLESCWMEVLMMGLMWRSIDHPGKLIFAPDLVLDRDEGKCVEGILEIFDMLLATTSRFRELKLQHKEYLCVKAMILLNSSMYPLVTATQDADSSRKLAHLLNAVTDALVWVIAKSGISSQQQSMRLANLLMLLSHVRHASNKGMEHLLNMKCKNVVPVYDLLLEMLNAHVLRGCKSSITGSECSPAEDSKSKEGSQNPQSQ

A word on the half-life: it is how long it takes for the measured level to halve. For orientation: EC50 means the concentration giving half of the maximal effect. Low readings indicate a more potent agent, high ones a less potent agent. A word on the Cmax: it is the highest concentration seen after dosing. The IC50 is the concentration that gives 50% inhibition. In the case of `COc1cc(CNC(=O)[C@@]2(Cc3ccccc3)OC(=O)N([C@@H]3CCc4ccccc43)C2=O)cc(OC)c1`, the figures for the AUC/dose in the data set on Rattus norvegicus [1] and in the data set with Rattus norvegicus [5] were 0.24 µM·kg·h/mg and 0.89 µM·kg·h/mg, respectively. Moreover, the Vdss in the data set on Rattus norvegicus [2] was found to be 4.7 L/kg. The same compound showed a half-life in [3] of 2.5 h. Also, the concentration giving a half-maximal response (EC50) on Glucocorticoid receptor, on Androgen receptor and at Estrogen receptor [7] was over 20 µM each time. In addition, in data set [4], the peak level (Cmax) was 98 nM. Further, the IC50 at Estrogen receptor [6] worked out at 17 µM; on Estrogen receptor beta, 15 µM.

For the compound `C[C@H](c1ccc(F)cc1)N1C(=O)O[C@](Cc2ccc(F)cc2)(C(=O)NCc2ccc(Cl)c(Cl)c2)C1=O`, the AUC/dose with Rattus norvegicus [1] was 0.24 µM·kg·h/mg; with Rattus norvegicus [5] it was 0.46 µM·kg·h/mg. The Vdss in the data set on Rattus norvegicus [2] amounted to 7.9 L/kg. The half-life in [3] is 2.3 h. Moreover, the EC50 at Glucocorticoid receptor, at Androgen receptor and on Estrogen receptor [7] was over 20 µM throughout. This compound also yielded a peak concentration (Cmax) in data set [4] of 120 nM. Moreover, the IC50 at Estrogen receptor [6] was determined as 7.3 µM; against Estrogen receptor beta, 15 µM.
